The whole screen tested about 340,000 compounds, of which about 190 (0.056%) were called active.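 How the source made its calls: active means activation of 40% or more at 20 µM, a change of -40% or lower; inactive means the rest.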 Many of the other results were omitted from the sample, so actives are more common in it than they were.
Target: Hexokinase HKDC1 (Homo sapiens) (UniProt Q2TB90)
Test: enhancers of human HKDC1 enzyme activity – biochemical, fluorescence, uHTS, primary screen (AID 493187)
Conditions: recombinant HKDC1, G6PDH/diaphorase resazurin fluorescence; at 20 µM; hits give low values
Summary of the method: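 System: in-house human HKDC1 enzyme, G6PDH and diaphorase coupling enzymes; Quantity: 5 µg/mL HKDC1 final; Buffer or medium: Tris/MgCl2 buffer, pH 8.0; Dosing: single compound dose of 20 µM, 1% DMSO final; Times: 90 min reaction at room temperature, dark; Detection: coupled resazurin-to-resorufin fluorescence, Ex 525/Em 613 nm.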

Hexokinase HKDC1 (Homo sapiens), sequence (Q2TB90 whole entry, looked up): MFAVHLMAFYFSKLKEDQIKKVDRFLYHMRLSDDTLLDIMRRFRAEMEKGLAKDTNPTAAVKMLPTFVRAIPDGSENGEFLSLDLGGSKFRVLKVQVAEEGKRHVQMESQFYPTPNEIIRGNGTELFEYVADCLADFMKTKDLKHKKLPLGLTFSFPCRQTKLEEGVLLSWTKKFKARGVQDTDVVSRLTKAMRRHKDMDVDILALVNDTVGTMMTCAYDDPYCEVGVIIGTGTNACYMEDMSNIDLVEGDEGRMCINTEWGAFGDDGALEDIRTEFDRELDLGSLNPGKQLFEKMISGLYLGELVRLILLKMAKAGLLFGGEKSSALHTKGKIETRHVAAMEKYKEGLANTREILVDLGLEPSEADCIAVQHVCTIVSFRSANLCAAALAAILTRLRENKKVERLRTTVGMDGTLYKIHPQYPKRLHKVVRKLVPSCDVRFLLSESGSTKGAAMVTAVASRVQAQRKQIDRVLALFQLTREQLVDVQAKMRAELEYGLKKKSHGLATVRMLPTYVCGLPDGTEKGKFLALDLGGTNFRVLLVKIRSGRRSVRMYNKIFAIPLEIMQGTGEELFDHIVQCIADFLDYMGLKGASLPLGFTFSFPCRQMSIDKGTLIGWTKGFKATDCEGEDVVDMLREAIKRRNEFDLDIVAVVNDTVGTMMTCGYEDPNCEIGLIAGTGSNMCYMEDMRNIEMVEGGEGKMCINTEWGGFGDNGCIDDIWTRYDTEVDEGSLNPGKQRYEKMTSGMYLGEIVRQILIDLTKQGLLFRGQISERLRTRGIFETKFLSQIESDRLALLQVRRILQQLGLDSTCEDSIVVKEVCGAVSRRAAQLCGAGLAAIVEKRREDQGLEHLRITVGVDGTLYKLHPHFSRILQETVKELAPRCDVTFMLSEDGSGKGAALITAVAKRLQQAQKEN

Compound	activity change, negative = activation
CC(=O)OC1C2(CC3N4C(=O)C5(CO)SSC4(CC31O)C(=O)N5C)OC(C)C(C)(C)C2=O (stereo unspecified)	-42.1% (active)
